For data set [1], the system named is Human alphaherpesvirus 1. Briefly: Antiviral activity against HSV1 F infected in african green monkey Vero cells assessed as reduction of virus-induced cytopathic effect by cellular replication assay. In kind it is functional, organism-based. The essentials: (§1)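 HSV1 strain F replication in Vero cells, 0.1 nM to 125 µM. IC50 is the concentration reducing viral cytopathic effect by 50%; Tox50 is the concentration reducing cell viability by 50%. SI = Tox50/IC50.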

The test system of data set [2] is Vero. The data set can be described thus: Cytotoxicity against african green monkey Vero cells at 10 uM by crystal violet staining. It counts as cell-based. The settings on record: chlorocebus sabaeus.
Data set [3] relates to Neospora caninum. Briefly: Antiparasitic activity against Neospora caninum NC-1 infected in african green monkey Vero cells treated 2 hrs postinfection by MMDA assay. In kind it is functional, organism-based.
Data set [4] addresses T1, Estrogen receptor beta (Homo sapiens, UniProt Q92731). Briefly: Agonist activity at ERbeta up to 10 uM by fluorescence polarization assay. It counts as functional.
A short description of data set [5]: Cytotoxicity against PCKC by crystal violet staining. Also noted: species or system Gallus gallus. To be noted: chicken. The gist of the method: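 Uninfected compound-treated primary chicken kidney cells served as toxicity controls in the 120 h monolayer assay (200, 10, 1, 0.1 ppm). Viability judged microscopically or by crystal violet after 5 min MeOH fixation.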

Data set [6] concerns the target T1, Estrogen receptor beta. Briefly: Agonist activity at ERbeta by fluorescence polarization assay. It counts as functional.
Data set [7] is described as follows: Selectivity index, ratio of cytotoxicity against african green monkey Vero cells to IC50 for HSV1 F. In kind it is toxicity, cell-based. The settings on record: read-out: Selectivity Index. The gist of the method:
as §1

Data set [8] relates to Eimeria tenella. Briefly: Antiparasitic activity against Eimeria tenella Houghton infected in PCKC at 10 ppm treated 2 hrs postinfection by MMDA assay. It counts as functional, organism-based. The essentials:
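Confluent primary chicken kidney cell monolayers (DMEM or RPMI with 10% FBS, glutamine, essential amino acids; 37 °C, 5% CO2) in 96-well plates infected with E. tenella Houghton; compounds added 2 h post infection at 200, 10, 1, 0.1 ppm. Stopped 120 h post infection; monolayer disruption scored microscopically or by crystal violet after MeOH fixation (2 full, 1 weak, 0 none).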

In data set [9] the test system is Eimeria tenella. Briefly: Antiparasitic activity against Eimeria tenella Houghton infected in PCKC at 1 ppm treated 2 hrs postinfection by MMDA assay. It counts as functional, organism-based. The gist of the method:
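Primary chicken kidney cell monolayers grown to confluence with 10% FBS, glutamine and essential amino acids at 37 °C, 5% CO2, in 96-well plates. They were infected with E. tenella Houghton, and test samples were added 2 h post infection. Tested at 200, 10, 1 and 0.1 ppm; stopped at 120 h. Monolayer integrity was read microscopically or by MeOH fixation and crystal violet. Scored as full, weak, none or cytotoxic.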

Data set [10] deals with Vero. The data set can be described thus: Cytotoxicity against african green monkey Vero cells by crystal violet staining. In kind it is cell-based. To be noted: chlorocebus sabaeus.
Data set [11] relates to Vero. The data set can be described thus: Cytotoxicity against african green monkey Vero cells at 2.5 uM by crystal violet staining. It counts as cell-based. The settings on record: chlorocebus sabaeus.
Where [12] appears, read: Human alphaherpesvirus 1, F, Vero.

Calls of active or inactive are those of the source. The calls are words filed in the database; no cut-off is given here.

T1 sequence (Q92731 whole entry): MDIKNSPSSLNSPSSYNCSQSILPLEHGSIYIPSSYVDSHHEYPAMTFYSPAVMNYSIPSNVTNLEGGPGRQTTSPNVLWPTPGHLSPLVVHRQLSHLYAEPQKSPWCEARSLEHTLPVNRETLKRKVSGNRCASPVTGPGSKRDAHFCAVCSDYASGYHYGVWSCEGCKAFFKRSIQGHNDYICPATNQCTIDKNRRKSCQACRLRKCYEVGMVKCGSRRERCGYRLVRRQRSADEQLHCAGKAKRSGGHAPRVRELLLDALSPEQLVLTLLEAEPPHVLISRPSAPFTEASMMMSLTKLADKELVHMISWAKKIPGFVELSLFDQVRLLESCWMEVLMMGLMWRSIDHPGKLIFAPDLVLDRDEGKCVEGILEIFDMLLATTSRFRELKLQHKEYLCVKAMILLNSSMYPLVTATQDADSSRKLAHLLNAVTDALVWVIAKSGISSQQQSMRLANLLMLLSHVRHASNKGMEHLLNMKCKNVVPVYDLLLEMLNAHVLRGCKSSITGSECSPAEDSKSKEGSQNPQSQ

Take `C[C@H]1CCC[C@@H](O)CCCCCc2cc(O)cc(O)c2C(=O)O1` (stereo in doubt; 17) [TALERANOL]: the IC50 in data set [1] (vero) worked out at 1.5 µM.
For `C[C@H]1C/C=C/CC/C=C/C(=O)Cc2cc(O[C@@H]3O[C@H](CO)[C@@H](O)[C@H]3O)cc(O)c2C(=O)O1` [MONOCILLIN II GLYCOSIDE], the Activity result in data set [2] and in [5] was “Toxic” each time. The result in data set [3] and in data set [4] was inactive.
As for `C[C@H]1CCCC(=O)CCCCCc2cc(O)cc(O)c2C(=O)O1` (stereo in doubt; 19) [ZEARALANONE], the EC50 in [6] was 0.66 µM.
For `C[C@H]1CCCC(=O)CCCCCc2cc(O)cc(O)c2C(=O)O1` (stereo in doubt; 16), the outcome in data set [1] was inactive.
Regarding `C[C@H]1C/C=C/C(O)C/C=C/C(=O)Cc2c(Cl)c(O)cc(O)c2C(=O)O1` (stereo not given in full) [POCHONIN E], in data set [1] (setting [12]), the IC50 amounted to 1.5 µM. In addition, the result in data set [3] and in data set [4] was inactive. Moreover, the Activity result in [5] is “Toxic”.
Regarding `C[C@H]1C[C@H](O)C(Cl)/C=C\C=C\C(=O)Cc2c(Cl)c(O)cc(O)c2C(=O)O1` (stereo not given in full) [POCHONIN C], the IC50 in [1] (setting [12]) was 6 µM. Moreover, the result in data set [3] and in [4] was inactive. Further, the Activity result in [5] is recorded as “Toxic”.
Consider `C[C@@H]1C[C@H]2O[C@@H]2CC/C=C/C(=O)Cc2cc(O)cc(O)c2C(=O)O1` [MONOCILLIN III], for which, in data set [1] (setting [12]), the IC50 was 0.4 µM. Further, the selectivity ratio in data set [7] came out at 7.5. Besides, the result in data set [3] and in [4] was inactive.
Turning to `C[C@H]1CCC[C@H](O)CCCCCc2cc(O)cc(O)c2C(=O)O1`, in [1], the outcome was inactive.
As to `C[C@H]1C[C@H]2O[C@@H]2CCCCC(=O)Cc2c(Cl)c(O)cc(O)c2C(=O)O1` [TETRAHYDROMONORDEN], in data set [1] (setting [12]), the 50% inhibitory concentration (IC50) was 1.5 µM. The result in [8] was Active. Besides, the outcome in data set [9], in data set [3] and in data set [4] was inactive.
As to `COc1cc(O)c2c(c1)/C=C/CCC[C@H](O)CCC[C@H](C)OC2=O`, the result in data set [1] and in data set [6] was inactive.
As for `C[C@@H]1C[C@H]2O[C@@H]2/C=C\C=C\C(=O)Cc2c(Cl)c(O)cc(O)c2C(=O)O1` [RADICICOL], the IC50 in data set [1] (setting [12]) was 0.2 µM. The Activity result in data set [10] and in [5] was “Toxic” in each case. For the same molecule, the result in data set [8] was Active. Further, the result in data set [9] and in data set [3] was inactive.
`C[C@H]1CCCC(=O)CCCCCc2cc(O)cc(O)c2C(=O)O1` (stereo in doubt; 19): the outcome in data set [1] was inactive.
`C[C@H]1CCCC(=O)CCCCCc2cc(O)cc(O)c2C(=O)O1` (stereo in doubt; 16) [ZEARALANONE] gave an EC50 in data set [6] of 0.038 µM.
Consider `C[C@H]1C[C@H]2O[C@@H]2CC/C=C/C(=O)Cc2c(Cl)c(O)cc(O)c2C(=O)O1` [POCHONIN A], for which, in data set [1] (setting [12]), the IC50 is 2 µM. For the same molecule, the outcome in [8] was Active. Also, the result in [3] and in data set [4] was inactive.
As to `C[C@@H]1C/C=C/CC/C=C/C(=O)Cc2c(Cl)c(O)cc(O)c2C(=O)O1` [POCHONIN D], the outcome in data set [1], in data set [3] and in data set [4] was inactive. Further, the Activity entry in data set [11] and in [5] was “Toxic” in each case.
Take `CC/C=C\[C@H](O)[C@H](O)C1=C(C)C(=O)[C@]2(O1)C(=O)N[C@@](OC)(C(=O)c1ccccc1)[C@@H]2O` [PSEUROTIN A]: in data set [1] (setting [12]), the IC50 stood at 50 µM. Also, the selectivity ratio in data set [7] is 6. Further, the outcome in data set [8] was Active. The outcome in data set [3] was inactive.
`C[C@H]1CCCC(=O)CCC/C=C/c2cc(O)cc(O)c2C(=O)O1` [ZEARALENONE]: the outcome in [1] was inactive. The molecule further displayed an EC50 in [6] of 0.11 µM.
As for `C[C@H]1C[C@H]2O[C@@H]2C[C@H](O)/C=C/C(=O)Cc2c(Cl)c(O)cc(O)c2C(=O)O1` [POCHONIN B], in [1] (setting [12]), the IC50 is 10 µM. Besides, the outcome in data set [3] and in data set [4] was inactive. Besides, the Activity entry in [5] was “Toxic”.
Regarding `C[C@H]1CCC[C@@H](O)CCCCCc2cc(O)cc(O)c2C(=O)O1` (stereo in doubt; 21) [TALERANOL], the IC50 in data set [1] (vero) was found to be 15 µM.

These data come from ChEMBL document CHEMBL1146536, “Pochonins A-F, new antiviral and antiparasitic resorcylic acid lactones from Pochonia chlamydosporia var. catenulata” (J Nat Prod, 2003).
